# Screening results deposited in PubChem BioAssay by several laboratories.
# Fibroblast inh: blocks proliferation of human lung fibroblasts. LL 47 human lung fibroblast viability, ATP luminescence; active compounds read low. viability, % at 10 µM. hit rate 1.1% among 85,000;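 active = viability at or below 50% in the single dose screen; inactive = viability above 50%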;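 note: compound exposure lasted 72 h before the ATP readout; 100% = median luminescence of untreated cell-only wells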
#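 Test system: LL 47 human lung fibroblasts / Incubation: 72 h compound exposure at 37 °C after overnight plating / Technique: luminescent ATP detection, CellTiter-Glo / Compound dosing: 0.1% DMSO in all compound wells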
# HUVEC prolif 384: inhibitors of human endothelial cell proliferation; hit rate 1.1% among 86,000; HUVEC proliferation, CellTiter-Glo luminescence, 72 h; active compounds read low; viability, % at 10 µM (by protocol);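 active = viability at or below 30%; inactive = viability above 30%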;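 note: 100% = median luminescence of DMSO-only cell control wells on each plate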
# PTK2B oligo ant: Pyk2 (human) oligomerization antagonism | Q14289 | Q293 cells, Pyk2 FERM NanoBiT luminescence; active compounds read low | z-score (the deposit names both 25 µM and 10 µM) | hit rate 0.83% among 99,000;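 active = Z-score of -3 or lower, scaled per plate to the spread of control and sample wells; inactive = z-score above -3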;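 note: negative z-score means lost luminescence so less FERM oligomerization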
# Target sequence (Q14289 whole entry, looked up): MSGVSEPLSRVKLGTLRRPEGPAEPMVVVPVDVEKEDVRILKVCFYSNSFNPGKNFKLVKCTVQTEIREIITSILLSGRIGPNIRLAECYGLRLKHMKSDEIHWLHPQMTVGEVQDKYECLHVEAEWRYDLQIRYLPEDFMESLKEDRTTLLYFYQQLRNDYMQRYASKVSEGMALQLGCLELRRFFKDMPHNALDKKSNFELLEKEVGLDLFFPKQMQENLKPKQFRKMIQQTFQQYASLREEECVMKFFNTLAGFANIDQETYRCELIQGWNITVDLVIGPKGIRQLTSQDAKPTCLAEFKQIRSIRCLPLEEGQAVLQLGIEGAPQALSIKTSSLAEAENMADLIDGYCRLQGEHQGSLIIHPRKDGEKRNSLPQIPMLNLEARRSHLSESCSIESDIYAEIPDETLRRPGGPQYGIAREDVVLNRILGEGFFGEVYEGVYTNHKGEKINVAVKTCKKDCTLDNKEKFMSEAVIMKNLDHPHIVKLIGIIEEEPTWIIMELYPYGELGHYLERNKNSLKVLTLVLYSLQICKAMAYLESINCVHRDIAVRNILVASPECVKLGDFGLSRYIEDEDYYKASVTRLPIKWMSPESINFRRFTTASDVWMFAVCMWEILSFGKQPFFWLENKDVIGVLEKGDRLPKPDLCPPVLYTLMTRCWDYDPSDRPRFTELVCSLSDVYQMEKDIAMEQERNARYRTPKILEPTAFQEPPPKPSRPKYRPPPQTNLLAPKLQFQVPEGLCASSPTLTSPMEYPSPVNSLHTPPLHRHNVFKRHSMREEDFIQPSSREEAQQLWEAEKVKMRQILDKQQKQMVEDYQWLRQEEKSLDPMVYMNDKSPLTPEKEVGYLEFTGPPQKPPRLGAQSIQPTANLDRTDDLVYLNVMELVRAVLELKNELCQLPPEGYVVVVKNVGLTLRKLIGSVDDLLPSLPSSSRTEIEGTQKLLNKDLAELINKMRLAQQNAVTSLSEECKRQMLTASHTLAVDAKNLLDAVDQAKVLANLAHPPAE
# bCat KO growth: beta-catenin-lacking colon tumor cell growth suppression; HCT116 beta-catenin knockout viability, CellTiter-Glo, 60 h; active compounds read low; viability, % at 10 µM; hit rate 1.5% among 140,000;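 active = viability at or under a set limit, the compound median less 4 SD, cut at about 6% in these data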;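 note: 0% = Hyamine 1622 control at 20 µM and 100% = untreated cell control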
# PTEN del growth: suppresses growth of cells with PTEN deletion; hit rate 1.2% among 140,000; HCT116 PTEN-null viability, CellTiter-Glo, 60 h; active compounds read low; viability, % at 10 µM;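 active = viability at or below a set limit, 4 SD under the median of all tested compounds, cut at about 3.7% in these data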;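 note: PTEN knockout HCT116 line with beta catenin targeted HCT116 as companion control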
# H69AR growth 86K: growth inhibitors of human H69AR lung tumor cells; viability, % at 10 µM; hit rate 6% among 85,000; H69AR lung tumor viability, ATP luminescence, 72 h; active compounds read low; AID 598;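 active = viability at or below 40%; inactive = viability above 40%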;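 note: multidrug resistant small cell line overexpressing MRP-1 efflux transporter; 100% = mean luminescence of untreated control wells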
# An asterisk follows results filed as active; / = no result shown. This excerpt belongs to a sample that is enriched for hits.
SMILES,Fibroblast inh,HUVEC prolif 384,PTK2B oligo ant,bCat KO growth,PTEN del growth,H69AR growth 86K
COc1cc(CNc2ccc3[nH]c(=O)[nH]c3c2)cc(Br)c1OCC(=O)NC(C)(C)C,82,86,0.44,85,88,9.9*
CC(C)(C)n1nnnc1C(c1cccs1)N(Cc1cccnc1)Cc1ccccc1Cl (stereo not drawn),89,70,-1.4,13,12,4.0*
CCC(C)NC(=O)CSc1nc2c(sc(=S)n2Cc2ccco2)c(=O)n1-c1ccccc1 (stereo not drawn),94,82,-1.4,67,61,32*
O=C(O)c1ccc(COCC(F)(F)C(F)F)o1,/,/,0.62,104,95,/
O=c1cc(-c2ccccc2)[nH]n1-c1nc2ccccc2[nH]1,27*,54,0.15,4.5*,8,/
O=C(Nc1c(C(=O)Nc2cccc(F)c2)oc2ccccc12)c1ccc2c(c1)OCO2,71,74,-0.17,74,73,24*
CCc1ccc(NC(=O)CCc2nc3cccnc3n2Cc2ccc(OC)cc2)cc1,45*,64,-1.1,58,61,18*
O=C(CNC(=O)c1ccc(S(=O)(=O)N2CCCC2)cc1)N/N=C/c1ccc(Cl)cc1Cl,/,/,/,60,59,/
CCCNC(=O)Cn1cnc2sc(C(=O)Nc3ccc4c(c3)OCO4)c(C)c2c1=O,/,/,-0.23,89,92,/
COc1cc2nc(C3CC3)n(NC(=O)c3ccc(Cl)cc3)c(=O)c2cc1OC,91,68,0.59,55,59,24*
Cc1cc(NCCC(C)C)n2nc(C)c(-c3ccccc3)c2n1,82,70,-1.4,92,78,13*
CCCCn1c(Nc2ccccc2)nc2ccccc21,102,117,-0.27,98,93,87
CCOc1cc2[nH]c(=O)n(CCCCCC(=O)NCc3ccco3)c(=O)c2cc1OCC,98,59,1.1,105,89,95
COc1cccc(-c2nc(-c3ccc(NC(=O)c4cccnc4)cc3)no2)c1,100,101,-0.22,87,87,26*
O=C(c1ccc2c3c(cccc13)C(=O)N(O)C2=O)N1CCCCC1,93,89,-0.58,37,21,25*
CN1C2C=C3C(C#N)=C(N)C(C#N)(C#N)[C@@H](c4cccs4)C3C1CC2 (stereo partly drawn),90,94,0.56,94,93,75
CCn1nc([N+](=O)[O-])c(C(C#N)c2nc3cc(C(F)(F)F)ccc3s2)c(Cl)c1=O (stereo not drawn),/,/,-3.3*,74,70,/
Cn1nnnc1Sc1ncnc2scc(-c3ccc(F)cc3)c12,/,/,-1.7,5.5*,3.7*,/
Oc1c(CN2CCc3ccccc3C2)cc(Cl)c2cccnc12,14*,5.9*,/,2.9*,3.0*,2.0*
O=C(C1CCCCC1)N1CCC(c2nc3c(nnn3Cc3ccccc3Cl)c(=O)[nH]2)CC1,89,64,/,/,/,39*
Cc1ccc(Cl)cc1NC1=C/C(=N\S(=O)(=O)c2cccs2)c2ccccc2C1=O,/,/,-4.4*,1.6*,1.1*,/
O=C(CSc1nc(-c2ccccc2F)nc2nc[nH]c12)Nc1c(Cl)cc(Cl)cc1Cl,/,/,/,101,102,/
CC1CC(N(C(=O)c2ccco2)c2ccccc2)c2ccccc2N1 (stereo not drawn),90,65,-0.58,82,72,15*
Cc1nc2ccccc2n1-c1nc(-c2ccco2)cc(C(F)(F)F)n1,/,/,0.96,3.1*,2.7*,/
CCC1(c2ccc(F)cc2)NC(=O)N(CC(=O)Nc2ccc(-c3nc4ccc(C)cc4s3)cc2)C1=O (stereo not drawn),/,/,/,1.1*,1.3*,/
SMILES,Fibroblast inh,HUVEC prolif 384,PTK2B oligo ant,bCat KO growth,PTEN del growth,H69AR growth 86K
CCOC(=O)c1c(CN2CCN(c3ccccc3)CC2)oc2ccc(O)cc12,92,27*,/,86,70,31*
N#C/C(=C/c1ccc(N2CCCCC2)o1)C(=O)Nc1ccc2ccccc2c1,/,/,/,27,47,/
COc1cccc(N(C(=O)c2ccco2)c2nc(-c3sc(NC(=O)c4ccco4)nc3C)cs2)c1,/,/,/,3.8*,6,/
O=C(Nc1nc2c(ccc3ccccc32)s1)c1ccco1,/,/,-3.3*,55,60,/
O=C(COC(=O)C1CCN(S(=O)(=O)c2ccc3c(c2)OCCO3)CC1)Nc1ccc(C(F)(F)F)cc1,/,/,/,81,84,/
COc1ccc(-n2cccc2/C=C/[N+](=O)[O-])cc1,/,/,-0.22,2.2*,2.8*,/
Cc1cc(C)n(-c2ncnc3sc4c(c23)CCCC4)n1,94,96,0.24,88,78,93
COc1ccc2c(c1)C(SCC(=O)NCCc1ccc(Cl)cc1)CC(C)(C)O2 (stereo not drawn),/,/,/,94,84,/
O=C(/C=C/c1ccccc1)N1CCCN(C(=O)/C=C/c2ccccc2)CC1,/,/,-0.08,81,80,/
Cc1nccc2[nH]c(=O)c(C(=O)NC3CCCCC3C)cc12 (stereo not drawn),93,75,-0.01,71,81,37*
O=c1cc(CO)oc(C(Nc2ccccn2)c2ccc(C(F)(F)F)cc2)c1O (stereo not drawn),89,91,-0.77,80,86,19*
CCCN(CCC)CCCNC(=S)Nc1ccc2nc3n(c(=O)c2c1)CCCCC3,/,/,/,80,91,/
CNC(=O)N(C1=NCCCCC1)c1ccc(Br)cc1,/,/,/,94,101,/
CC(=O)Oc1c(S(=O)(=O)c2ccc(C)cc2)c(C)nn1C(C)(C)C,102,108,0.92,104,100,91
O=c1oc2ccccc2cc1N1CCOCC1,/,/,/,94,103,/
O=c1c(-c2ccnn2-c2cccc(Cl)c2)cnc2n1CCS2,95,97,-0.12,96,100,81
O=C(Nc1ccc(F)cc1)N(CCCN1CCOCC1)Cc1cc2cc3c(cc2[nH]c1=O)OCCO3,90,81,0.52,62,66,61
N#Cc1ccccc1Cn1c(=O)n(CCCC(=O)NCc2ccc3c(c2)OCO3)c(=O)c2ccccc21,69,59,/,64,73,40*
Cc1ccc(OCc2n[nH]c(=S)n2C2CCCCC2)cc1,100,94,0.23,89,87,37*
Cc1ccc(C(=O)N/C(=C\c2ccc(-c3cc(Cl)ccc3Cl)o2)C(=O)NCc2cccnc2)cc1,/,/,-0.84,33,26,/
CCc1ccc(C(=O)NCc2ccc(Cl)cc2)cc1,/,/,-1.2,90,97,/
CCNC(=S)SCCOc1ccc(C)cc1,/,/,/,92,89,/
COc1ccc(C=C(C(C)=O)C(C)=O)cc1OC,103,89,-0.19,111,92,22*
CCCCNC(=O)CCn1c(=O)c2ccccc2n(Cc2ccc(F)cc2)c1=O,/,/,/,62,85,/
Nc1c(C(=O)Nc2ccc(S(=O)(=O)N3CCCC3)cc2)sc2nc3ccc(OC(F)(F)F)cc3cc12,/,/,/,14,9,/
COC(=O)/C=c1/s/c(=C(/C#N)C(=O)N2CCCCC2)n(-c2ccccc2)c1=O,102,86,/,90,99,36*
